Measured values gathered from unrelated publications.
OfChi-h: Chitinase (OfChi-h, Ostrinia furnacalis, UniProt Q4AE59)
WDR5: WD repeat-containing protein 5 (WDR5, Homo sapiens, UniProt P61964)
HDAC7: Histone deacetylase 7 (HDAC7, Homo sapiens, UniProt Q8WUI4)

SMILES | target | test | setting | endpoint | result
CNc1ncc2c(/C=C/C(=O)N3CCC(OC)CC3)nn(Cc3cccc(C(F)(F)F)c3)c2n1 | Bone morphogenetic protein receptor type-1A (BMPR1A, Homo sapiens, UniProt P36894) | enzyme activity, inhibitor, radiometric | 1 µM | remaining activity | 93%
CC(C)OC(=O)CNc1cccc(CN(Cc2ccc(-n3cccn3)cc2)S(=O)(=O)c2cccnc2)n1 | Beta-2 adrenergic receptor (ADRB2, Homo sapiens, UniProt P07550) | ligand displacement, radioligand | 10 µM | inhibition | 2%
CN(C)c1nc(NCc2cccc(F)c2)c(/N=N/c2ccc(Cl)cc2)c(N(C)C)n1 | OfChi-h | enzyme activity, inhibitor, fluorescence | 1 µM | inhibition | 82.7%
C[C@@H]1CN(c2ccc(-c3cc(C(=O)NCCOCCOCCOCCOCCOCCOCCNC(=O)/C=C/c4[nH]cc(C(=O)N[C@@H](CC(N)=O)c5ccc(F)c(Cl)c5)c4-c4ccc(Cl)cc4F)ccc3F)cc2NC(=O)c2ccc(F)cc2C(F)(F)F)C[C@H](C)N1C | WDR5 | thermal stability, DSF | 5.5 µM | ΔTm | 5.9 °C
C=CS(=O)(=O)c1ccc(Nc2nc(OCC3CCCCC3)c3nc[nH]c3n2)cc1 | Gasdermin-D (GSDMD, Homo sapiens, UniProt P57764) | binding, BLI |  | koff | 0.0439 s⁻¹
O=C(/C=C/c1cccc(OS(=O)(=O)Oc2ccc(C(F)(F)F)cc2)c1)NO | HDAC7 | enzyme activity, inhibitor, fluorescence | 10 µM | inhibition | 30%
CN(C)c1nc(NCc2cccc(C(F)(F)F)c2)c(/N=N/c2ccc(Cl)cc2)c(N(C)C)n1 | OfChi-h | enzyme activity, inhibitor, fluorescence | 1 µM | inhibition | 91.9%
C=CC(=O)N1CCC(COCC(=O)N2CCN(c3nc(-c4cnc(N)nc4C(F)F)nc(N4CCOC[C@@H]4C)n3)CC2)CC1 | Cyclin-dependent kinase-like 3 (CDKL3, Homo sapiens, UniProt Q8IVW4) | binding, competition with immobilised ligand | 1 µM | remaining binding | 100%
Cc1cc([C@@H](C)Nc2ccccc2C(=O)O)c2nc(N3CCC(F)(F)CC3)c(C#N)c(=O)n2c1 | Protein kinase C epsilon type (PRKCE, Homo sapiens, UniProt Q02156) | binding, competition with immobilised ligand | 1 µM | remaining binding | 100%
COc1ccc(S(=O)(=O)N(CC(=O)NO)CC(C)C)cc1 | 72 kDa type IV collagenase (MMP2, Homo sapiens, UniProt P08253) | enzyme activity, inhibitor | 0.5 µM | inhibition | 60.9%
COc1cc(-c2cncc3c2CN(C)Cc2cc(N4CCNCC4)ccc2-3)cc(OC)c1OC | G protein-coupled receptor kinase 6 (GRK6, Homo sapiens, UniProt P43250) | enzyme activity, inhibitor | 1 µM | remaining activity | 112%
O=C(NO)c1cncc(OS(=O)(=O)Oc2ccc(C(F)(F)F)cc2)c1 | HDAC7 | enzyme activity, inhibitor, fluorescence | 10 µM | inhibition | 49%
C[C@@H]1CN(c2ccc(-c3cc(C(=O)NCCOCCOCCOCCOCCNC(=O)/C=C/c4[nH]cc(C(=O)N[C@@H](CC(N)=O)c5ccc(F)c(Cl)c5)c4-c4ccc(Cl)cc4F)ccc3F)cc2NC(=O)c2c[nH]c(=O)cc2C(F)(F)F)C[C@H](C)N1C | WDR5 | thermal stability, DSF | 5.5 µM | ΔTm | 10.6 °C
